Measurements from different studies.
Protocols differ between the studies behind these lines.
Target: Serine/threonine-protein kinase Nek11 (NEK11, Homo sapiens, UniProt Q8NG66)
Residues used in one study (Q8NG66 1-645): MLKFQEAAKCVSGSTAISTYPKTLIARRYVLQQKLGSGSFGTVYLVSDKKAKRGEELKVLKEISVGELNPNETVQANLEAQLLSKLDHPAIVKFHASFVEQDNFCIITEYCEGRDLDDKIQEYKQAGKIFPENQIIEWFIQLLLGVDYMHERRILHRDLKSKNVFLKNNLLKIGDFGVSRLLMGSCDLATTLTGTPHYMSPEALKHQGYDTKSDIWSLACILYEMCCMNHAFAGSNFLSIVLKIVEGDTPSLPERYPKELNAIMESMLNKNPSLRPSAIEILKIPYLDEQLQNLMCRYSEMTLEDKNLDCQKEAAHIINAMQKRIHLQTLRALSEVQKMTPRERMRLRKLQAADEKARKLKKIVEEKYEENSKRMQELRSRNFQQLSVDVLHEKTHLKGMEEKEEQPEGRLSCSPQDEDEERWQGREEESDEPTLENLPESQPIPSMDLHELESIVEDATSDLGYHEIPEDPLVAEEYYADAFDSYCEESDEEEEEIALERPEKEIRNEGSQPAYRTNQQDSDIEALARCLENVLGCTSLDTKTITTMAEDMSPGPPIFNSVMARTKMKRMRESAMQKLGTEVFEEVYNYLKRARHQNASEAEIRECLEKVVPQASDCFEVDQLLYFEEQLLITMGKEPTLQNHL

Nc1ncc2c(n1)-c1c([nH]c3ccc(C#CC4CC4)cc13)CCCC2 — remaining binding (binding; competition with immobilised ligand; 1 µM): 84%
CN(CCCC(F)(F)F)c1nccc(-c2cnn3ncccc23)n1 — remaining binding (binding; 1 µM): 100%
O=C(c1ccc(Nc2nccc(-c3cc4ccccc4s3)n2)cc1)N1CCC(N2CCCC2)CC1 — remaining binding (binding; competition with immobilised ligand; 1 µM): 78%
O=C(N[C@H]1CCCCC/C=C\C2C[C@@]2(C(=O)O)NC(=O)[C@@H]2C[C@@H](Oc3ccncc3)CN2C1=O)OC1CCCC1 (some centres unmarked) — remaining binding (binding; competition with immobilised ligand; 1 µM): 100%
N[C@@H]1CCN(c2nccc(-c3cnn4ncccc34)n2)C1 — remaining binding (binding; 1 µM): 100%
Cc1cnc(Nc2ccc(C(=O)N3CCC(N4CCCC4)CC3)cc2)nc1-c1cc2ccccc2s1 — remaining binding (binding; competition with immobilised ligand; 1 µM): 64%
c1cnn2ncc(-c3ccnc(N4CCC45COC5)n3)c2c1 — remaining binding (binding; 1 µM): 89%
COCCOc1nc(-c2ccc(Cl)nc2)nc2c1CN(C(=O)c1ncn3ccccc13)CC2 — remaining binding (cell-free assay; competition with immobilised ligand; 0.1 µM): 100%
F[C@@H]1CCN(c2nccc(-c3cnn4ncccc34)n2)C1 — remaining binding (binding; 1 µM): 100%
O=C(NCC1CCOCC1)c1n[nH]cc1NC(=O)c1c(F)cccc1F — remaining binding (binding; competition with immobilised ligand; 1 µM): 91%
c1cncc(-c2cccc(Nc3nccc(NC4CCCCC4)n3)c2)c1 — remaining binding (binding; competition with immobilised ligand; 10 µM): 100%
CNC(=O)[C@@H]1CC[C@@H](n2c(-c3ccc4cnccc4c3)nc3ccc(C(=O)NCc4cccc(C(N)=O)c4)cc32)C1 — remaining binding (binding; competition with immobilised ligand; 1 µM): 100%
CS(=O)(=O)NCC[C@H](NC(=O)c1cncc2c1cnn2-c1ccc(F)cc1)c1ccnc(S(C)(=O)=O)c1 — remaining binding (cell-free assay; competition with immobilised ligand; 1 µM): 100%
C[C@@H]1CCN(c2nccc(-c3cnn4ncccc34)n2)C1 — remaining binding (binding; 1 µM): 90%
Cc1cc(C)c(-n2ccn3nc(-c4cccnc4)cc23)cc1NC(=O)c1cc(C#N)cc(S(F)(F)(F)(F)F)c1 — remaining binding (cell-free assay; competition with immobilised ligand; 0.1 µM): 86.1%
Cc1cnn2ncc(-c3ccnc(N(C)C)n3)c2c1 — remaining binding (binding; 1 µM): 98%
Cn1nc(C(F)(F)F)cc1-c1cnc(N2CCc3cc(S(=O)(=O)Nc4c(F)cc(Cl)cc4F)cc(N4CCCC4=O)c32)nc1 — remaining binding (cell-free assay; competition with immobilised ligand; 1 µM): 78%
COc1ncc2cc3ccccc3nc2c1C#N — remaining binding (cell-free assay; competition with immobilised ligand; 5 µM): 60%
COc1ccc2c(c1)O[C@@H](c1ccc(OC)c(OC)c1)C[C@H]2NC(=O)C1(c2ccc3c(c2)OC(F)(F)O3)CC1 — remaining binding (cell-free assay; competition with immobilised ligand; 1 µM): 83%
O=C(NCCCN1CCOCC1)c1ccc(Nc2nccc(-c3cc4ccccc4s3)n2)cc1 — remaining binding (binding; competition with immobilised ligand; 1 µM): 75%
